Test [1] relates to Mus musculus. The test can be described thus: Analgesic activity against acetic acid-induced abdominal constriction in Swiss albino mouse at 15 mg/kg, po after 20 mins by writhing test. In kind it is functional, Abdomen. In outline:
(§1)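 Mice of both sexes, 25–30 g, dosed orally in 10% v/v Tween 80 in water. Test agents were given at 15 mg/kg and acetylsalicylic acid at 100 mg/kg. 30 min later, 0.7% acetic acid (10 ml/kg) ip. Writhes counted over 20 min; six per group. % protection = (control mean − treated mean)/control mean ×100; means ± SE.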
On the technique in general: Writhing tests count abdominal constrictions after an irritant is injected.

The subject of test [2] is Mus musculus. The test can be described thus: Analgesic activity in Swiss albino mouse assessed as reaction time at 15 mg/kg, po after 90 mins by hot plate test. It is filed as functional. The method, boiled down: (§2)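 Mice of both sexes, 25–30 g, on a hot plate at 53 ± 0.5 °C; reaction time taken to hind-paw lick or jump, 60 s cut-off. Baseline read before dosing. Oral dosing in 10% v/v Tween 80 in water: test agents 15 mg/kg, acetylsalicylic acid 100 mg/kg. Re-read at 15, 30, 60 and 90 min; means ± SE.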
Background: Thermal pain tests record how soon the animal reacts.

For test [3], the system named is Mus musculus. In words: Analgesic activity against acetic acid-induced abdominal constriction in Swiss albino mouse at 15 mg/kg, po after 20 mins by writhing test relative to acetylsalicylic acid. In kind it is functional, Abdomen. The method, boiled down: as §1
In test [4] the test system is Mus musculus. In words: Analgesic activity in Swiss albino mouse assessed as reaction time at 15 mg/kg, po after 60 mins by hot plate test. In kind it is functional. In outline: as §2
In test [5] the test system is Mus musculus. The test can be described thus: Analgesic activity in Swiss albino mouse assessed as reaction time at 15 mg/kg, po after 30 mins by hot plate test. In kind it is functional. In outline:
as §2

In test [6] the test system is Escherichia coli. The test can be described thus: Antimicrobial activity against Escherichia coli at 50 ug/disk after 24 to 28 hrs. The following applies: read-out: IZ. It is filed as functional. The method, boiled down: (§3)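 Agar disk diffusion: 5 mm paper disks loaded with 50 µg/disk in DMSO. Inhibition zones read after 24–28 h at 37 °C for bacteria, or 5 days at 28 °C for clinical Candida isolates grown on Sabouraud dextrose agar. Zone graded 6–10 mm slight, 11–15 mm moderate, >15 mm high. Reference disks: nalidixic acid 30 µg, nystatin 100 U.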

Test [7] concerns Klebsiella pneumoniae. The test can be described thus: Antimicrobial activity against Klebsiella pneumoniae at 50 ug/disk after 24 to 28 hrs. In kind it is functional. To be noted: read-out: IZ. The method, boiled down: as §3
Test [8] relates to Staphylococcus aureus. In words: Antimicrobial activity against Staphylococcus aureus at 50 ug/disk after 24 to 28 hrs. In kind it is functional. To be noted: read-out: IZ. In outline: as §3
In test [9] the test system is Pseudomonas aeruginosa. The test can be described thus: Antimicrobial activity against Pseudomonas aeruginosa at 50 ug/disk after 24 to 28 hrs. In kind it is functional. To be noted: read-out: IZ. In outline: as §3
The test system of test [10] is Nakaseomyces glabratus. In words: Antimicrobial activity against Candida glabrata at 50 ug/disk after 5 days. In kind it is functional. The method, boiled down:
as §3

Test [11] deals with Candida albicans. The test can be described thus: Antimicrobial activity against Candida albicans. It is filed as functional. The method, boiled down: (§4)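 MIC found by disk diffusion using disks carrying varying amounts of compound per disk, in DMSO. Incubated 24–28 h at 37 °C for bacteria and 5 days at 28 °C for Candida. MIC given in µg/disk.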
Test [12] relates to Pseudomonas aeruginosa. The test can be described thus: Antimicrobial activity against Pseudomonas aeruginosa. In kind it is functional. The method, boiled down:
as §4

The subject of test [13] is Candida albicans. The test can be described thus: Antimicrobial activity against Candida albicans at 50 ug/disk after 5 days. It is filed as functional. To be noted: 120 h, read-out: IZ. In outline: as §3
The subject of test [14] is Klebsiella pneumoniae. In words: Antimicrobial activity against Klebsiella pneumoniae. In kind it is functional. The method, boiled down:
as §4

Test [15] concerns Escherichia coli. In words: Antimicrobial activity against Escherichia coli. It is filed as functional. The method, boiled down: as §4
In test [16] the test system is Staphylococcus aureus. The test can be described thus: Antimicrobial activity against Staphylococcus aureus. It is filed as functional. The method, boiled down: as §4

Consider `O=c1c2c(-c3ccccc3)c3c(nc2nc2n(-c4ccccc4)nc(-c4ccccc4)n12)CCCC3`, for which the Activity in test [1] stood at 4.6%; in [3] it was 8.89%. Besides, the results for the Time in test [2], in test [4] and in test [5] were 11.88 s, 11.62 s and 9.84 s, respectively.

With `O=c1[nH]c(=S)[nH]c2nc3c(c(-c4ccc(Cl)cc4)c12)CCCC3`, the zone of inhibition at 50 µg/disc in [6] stood at 13 mm; in test [7], 14 mm; in [8] it was 13 mm; in [9], 14 mm.

Regarding `O=c1[nH]c(=S)[nH]c2nc3c(c(-c4ccccc4)c12)CCCC3`, the Activity in [1] is recorded as 35.4%; in test [3], 68.47%. In addition, the zone of inhibition at 50 µg/disc amounted to 12 mm in [6], 14 mm in [7], 13 mm in [8] and 15 mm in test [9]. Further, the figures for the Time in [2], in test [4] and in test [5] were 11.12 s, 10.98 s and 8.65 s, respectively.

For NYSTATIN, the inhibition zone (IZ) in [10] is 19 mm.

For the compound `Cc1n[nH]c2nc3nc4c(c(-c5ccccc5)c3c(=O)n12)CCCC4`, the zone of inhibition at 50 µg/disc in [10] (120 h, read-out: IZ) is 13 mm; in test [13] it was 18 mm; in test [6], 20 mm; in test [7] it was 20 mm; in test [8], 21 mm; in test [9], 21 mm. Moreover, the MIC in [11] is 50 µg; in test [12], 20 µg; in test [14], 20 µg; in test [15], 20 µg; in test [16], 20 µg. Besides, the Activity in test [1] was determined as 5.8%; in test [3], 11.2%. The Time in [2] is listed as 10.4 s; in test [4], 8.8 s; in test [5] it was 8.68 s.

On to `CCn1cc(C(=O)O)c(=O)c2ccc(C)nc21` [NALIDIXIC ACID], for which the zone of inhibition at 50 µg/disc is 24 mm in test [6], 25 mm in test [7], 25 mm in [8] and 25 mm in test [9].

The record behind these values is ChEMBL document CHEMBL1143876, “Synthesis, analgesic, anti-inflammatory, and antimicrobial activity of some novel pyrimido[4,5-b]quinolin-4-ones” (2008).
